Measles CPE: protection of cells from measles virus; hit rate 1.5% among 140,000; Measles virus-infected cells, CPE protection, absorbance; protection (pct of control), % at 4 µM; AID 841; in the data active means protection mostly above about 24%, no sharp cut-off; inactive means mostly below about 26%
Yeast life ext: yeast lifespan extension | AID 775 | hit rate 0.68% among 130,000 | S. cerevisiae growth with nicotinamide, OD615; deaD strain in restrictive glucose medium | inhibition of the nicotinamide effect, % at 10 µM;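 active means inhibition above a set limit, placed 3 SD over the median of all compounds, cut at about 26% in these data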;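 further: 0% = nicotinamide-treated wells and 100% = cells grown without nicotinamide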
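Assay system: engineered S. cerevisiae DeaD replicative-lifespan strain, galactose-grown log-phase cells; medium: restrictive CSMM-D dextrose medium; also added: nicotinamide, 1.5 mM, co-present with compound; schedule: 48 h compound exposure at 30 °C, humidified; detection: absorbance at 615 nm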
Yeast growth inh: yeast BB579 growth reduction in restrictive medium; AID 804; S. cerevisiae BB579 growth, OD615, 48 h; inhibition, % at 10 µM; hit rate 0.51% among 140,000;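 active means inhibition above a set limit, 3 SD over the mean compound inhibition, cut at about 44% in these data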
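controls = amphotericin B 10 µg/mL, positive | assay system = DeaD yeast strain BB579 | schedule = 48 h compound exposure at 30 °C after 4 h preincubation | detection = OD615 turbidity measurement | medium = restrictive CSMM-D medium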
SDO1 yeast rescue: sdo1-depleted yeast growth rescue | z-score at 10 µM | AID 817 | S. cerevisiae sdo1-depleted JHY4D growth rescue, OD600 30 h; active compounds read high; pdr5 snq2 efflux-pump mutant strain | hit rate 0.21% among 140,000;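 active means z-score above 3 at both the 24 hr and the 30 hr optical density reads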;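 further: z-score against mean and SD of all compound wells on the same plate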
RAM inhibit: blocks the yeast RAM network; S. cerevisiae dse1pr::URA3 reporter, 5-FOA growth OD615, 2 d; analog-sensitive cbk1-as2 kinase mutant strain; inhibition, % at 50 µM; hit rate 1.8% among 190,000; AID 868;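 active means inhibition above a set limit, 3 SD over mean compound inhibition, cut at about 8.4% in these data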;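 further: 0% = DMSO-only wells with no growth and 100% = 10 µM 1-NA-PP1 full growth; inhibition rescues growth on 5-FOA so higher OD means more RAM inhibition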
RAM 5-FOA: restores 5-FOA growth of efflux-deficient yeast | 1,200 tested, under 10 active | AID 1305 | shares compounds with RAM inhibit | max inhibition, % | S. cerevisiae efflux-deficient reporter strain, 5-FOA growth OD615, 2 days; call rule not given here;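 further: plate controls were vehicle for no effect and reference inhibitor for full effect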
* marks the source's active call; other numbers are inactive results; nt = no result given; [ ] = remark or other dose. Shown are actives, neighbours in structure and some others; about 3.8% of the full set was active somewhere.

SMILES | Measles CPE | Yeast life ext | Yeast growth inh | SDO1 yeast rescue | RAM inhibit | RAM 5-FOA
COc1ccc(C(=O)NCC(=O)OCc2cccc(Br)c2)cc1 | 3 | -15 | -33 | 0.41 | 13* | 3
CCOC(=O)N1CCC(NC(=O)c2cccc3c2C(=O)N(Cc2cccnc2)C3)CC1 | 2 | -6 | -28 | 1.2 | 2 | nt
Cc1ccc(Cc2cnc(N3C(=N)SC(C)C3=O)s2)cc1 (stereo not given) | nt | nt | nt | nt | 2 | nt
CC(=O)c1ccc(NC(=S)NC(C)c2ccc(Cl)cc2Cl)cc1 (stereo not given) | nt | nt | nt | nt | 4 | nt
Cc1cc(C)c(S(=O)(=O)c2ccccc2)c(N2CCOCC2)n1 | nt | nt | nt | nt | 3 | nt
O=C(COC(=O)CNS(=O)(=O)c1cccc(Br)c1)Nc1ccccc1Sc1ccccc1 | 6 | 11 | -48 | -0.54 | 15* | 2
Clc1ccc(CNc2nnnn2-c2ccccc2)c(Cl)c1 | 9 | -6 | -28 | -1.9 | 4 | nt
COc1ccc(O[C@H]2C=C[C@@H](c3ccccc3)O[C@@H]2COC(=O)CC/C(C)=N/O[C@@H](C)c2cc(-c3c(C)cc(C)cc3C)no2)cc1 | 5 | 2 | -43 | -0.09 | 21* | 4
COc1cccc(OCCNC(=O)c2ccccc2Sc2ccccc2C#N)c1 | 12 | -1 | -4 | -1.4 | 4 | nt
COC(=O)c1c(NC(=O)c2ccccc2)sc(C(=O)c2ccccc2)c1C | 3 | -9 | -10 | -1.1 | 4 | nt
CC1=NN(c2ccccc2)C(=O)/C1=C\C=C1/N(C)c2ccccc2C1(C)C | 11 | -8 | 10 | -2.1 | -1 | nt
CCOC(=O)CSc1nc(-c2ccccc2)nc2ccc(F)cc12 | 12 | 6 | -44 | -0.29 | 13* | 3
Cc1ccc(C(=O)c2ccccc2C(=O)OCC(=O)Nc2ccc(SC(F)F)cc2)cc1 | 9 | 5 | -34 | -0.75 | 13* | 2
Cc1ccc(/C=C2\SC(=S)N(C(Cc3ccccc3)C(=O)O)C2=O)cc1 (stereo not given) | 5 | 8 | -48 | -0.08 | 17* | 10
O=S(=O)(c1cccc2nsnc12)N1CCc2ccccc21 | 11 | -22 | 9 | -0.64[9.2 µM] | 2 | nt
O=C(/C=C/c1ccc(N2CCCCC2)c([N+](=O)[O-])c1)c1ccc(S(=O)(=O)N2CCCC2)cc1 | 4 | 3 | -44 | -0.14 | 12* | 6
Cc1ccc(CSc2nc3sc(C)c(C)c3c(=O)n2Cc2ccco2)cc1 | 15 | -9 | -60 | -1.2 | 17* | 3
CCCOc1ccc(CC(=O)NNC(=S)Nc2ccccc2)cc1Br | 2 | nt | -27 | -0.97 | 15* | 2
Cc1ccc(/C([O-])=C(/C(=S)NCCN2CCOCC2)[n+]2ccccc2)cc1[N+](=O)[O-] | nt | nt | nt | nt | 2 | nt
CCOC(=O)c1c(NC(=O)Cc2cccs2)sc(C(=O)NC2CCCCC2)c1C | 4 | -2 | -26 | 0.06 | 5 | nt
CCN(CC)CC(=O)Nc1sc(C)c(C)c1C(=O)c1ccc(C)cc1 | nt | nt | nt | nt | 2 | nt
CCOC(=O)C1=C(C)Nc2ccccc2N=C1NC(=O)c1cccc(S(=O)(=O)N(C)C)c1 | 5 | -2 | -3 | 0.52 | 1 | nt
COc1ccc(CCN2C(=O)/C(=C\c3ccco3)SC2=S)cc1OC | nt | nt | nt | nt | 12* | 3
COCCn1c(C)cc(C(=O)COC(=O)c2c(C)nn(Cc3ccccc3)c2C)c1C | 7 | -8 | -33 | -0.24 | 0 | nt
COc1ccc(/C=C/C(=O)c2ccc(Cl)cc2)c(OC)c1 | 6 | -24 | -60 | -0.88 | 12* | 4
SMILES | Measles CPE | Yeast life ext | Yeast growth inh | SDO1 yeast rescue | RAM inhibit | RAM 5-FOA
O=c1c(-c2nnc(SCc3ccc(Cl)cc3Cl)o2)cccn1Cc1ccccc1 | 6 | 5 | -40 | -2 | 12* | 1
COC(=O)c1c(NC(=O)c2ccc(C)cc2)sc(Cc2ccccc2)c1C | 0 | 1 | -23 | -1.7 | 14* | 4
O=C(CN1C(=O)C2CC=CCC2C1=O)Nc1nc2ccccc2s1 (stereo not given) | nt | nt | nt | nt | 2 | nt
Cc1cccc(C)c1OC1(c2ccccc2)OC(=O)c2ccccc21 (stereo not given) | 0 | -13 | -60 | -1 | 12* | 6
O=C(NCc1ccccc1)/C(=C/c1ccc(OC(F)F)cc1)c1ccccc1 | 3 | -1 | -10 | -0.82 | 12* | 2
CCCCNC(=S)N(C)/N=C/c1ccc(OCC(=O)Nc2ccc(OC)cc2)c(OC)c1 | 10 | -1 | -20 | -0.09 | 15* | 3
C=CCN1C(=O)C(CC(=O)Nc2ccc(OC)cc2)SC1=Nc1ccc(S(N)(=O)=O)cc1 (stereo not given) | nt | nt | nt | nt | 0 | nt
CCOC(=O)c1c(-c2ccccc2)csc1NC(=O)CSc1ccccc1 | 16 | 3 | -37 | 0.51 | 13* | 4
Cc1cc(Oc2ccc(Cl)cc2)nc(-c2ccccc2O)n1 | 31* | -11 | -41 | -1 | 14* | 2
CCN(CC)S(=O)(=O)c1cccc(-c2nnc(SCCOc3ccccc3C)o2)c1 | 4 | -6 | -54 | 0.47 | 12* | 2
O=C(Nc1ccc(Br)cc1)c1cccc(S(=O)(=O)Nc2cnc3ccccc3c2)c1 | 6 | 4 | -21 | -0.87 | 15* | 2
COc1ccc(N2CCN(C(=O)Cn3cnc4c3c(=O)n(C)c(=O)n4C)CC2)cc1 | nt | nt | nt | nt | 2 | nt
COCCCNC(=O)c1ccc(Cn2c(=O)c3ccccc3n(Cc3ccc(C)cc3)c2=O)cc1 | 20 | -8 | -57 | -1.9 | 12* | 5
COCCN1C(=O)/C(=C/c2ccc(N3CCCC3)cc2C)SC1=S | nt | nt | nt | nt | 16* | 4
Cc1ccc(-n2c(CNc3ccc(F)cc3)nnc2SCC(N)=O)cc1 | 16 | -16 | -8 | 0.78 | 0 | nt
Cc1cccc(N2CCN(C(=O)n3ccnc3)CC2)c1C | 1 | -13 | 9 | -0.13 | 0 | nt
CCCCN(CCCC)S(=O)(=O)c1ccc(NC(=O)c2cccs2)cc1 | 8 | 6 | -40 | 0.25 | 16* | 3
COC(=O)c1nn(-c2ccccc2)c(Cl)c1/C=N/OCc1ccc(Cl)cc1Cl | 2 | -2 | 13 | -2.8 | 17* | 4
COc1ccccc1N(C)S(=O)(=O)c1ccc(C(=O)OCC(=O)NCCC2=CCCCC2)cc1 | 6 | 10 | -36 | -0.81 | 15* | 2
CCC1CCCCN1S(=O)(=O)c1ccc(S(=O)(=O)N(Cc2cccs2)C2CC2)cc1 (stereo not given) | 42* | 33* | -37 | -0.54 | 13* | 2
COc1ccc(/C=C(\C#N)C(=O)NCCc2ccccc2)cc1OCc1ccccc1 | 6 | 2 | -9 | 0.85 | 18* | 2
CCOC(=O)c1c(-c2cccc([N+](=O)[O-])c2)csc1NC(=O)CCCOc1ccccc1OC | 10 | nt | -42 | -0.46 | 15* | 2
Cc1ccsc1/C=c1\sc2ncnn2c1=O | 16 | -5 | 5 | -0.64 | 6 | nt
COc1ccc(Nc2nc(NCc3ccco3)nc(N/N=C/c3ccc(O)cc3)n2)cc1 | 2 | -1 | -55 | 0.07 | 8 | nt

High-throughput results: PubChem, several laboratories
